Source: ChEMBL document CHEMBL3407400, “Design, synthesis and biological evaluations of chirally pure 1,2,3,4-tertrahydroisoquinoline analogs as anti-cancer agents” (Eur J Med Chem, 2015)
Active and inactive are the calls of the source. No cut-off for these calls is given here.

Tests used:
[1] = test system: MCF7; assay: Anticancer activity against human MCF7 cells after 48 hrs by MTT assay; format: functional, cell-based; conditions: MCF7, 48 h
Method in brief: (§1)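 Cell lines held in DMEM or MEM with 10% FBS and antibiotic-antimycotic at 37 °C, 5% CO2. Cells seeded at 1 × 10⁴ per well in DMEM with 10% FBS and left 24 h. Compounds diluted in medium and added alongside vehicle control for 48 h. MTT (5 mg/mL) added for 4 h, formazan dissolved in DMSO, absorbance read at 570 nm.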

[2] = test system: HeLa; assay: Anticancer activity against human HeLa cells after 48 hrs by MTT assay; format: functional, cell-based; method in brief: as §1
[3] = test system: A549; assay: Anticancer activity against human A549 cells after 48 hrs by MTT assay; format: functional, cell-based; conditions: A549, 48 h; method in brief: as §1
[4] = test system: DU-145; assay: Anticancer activity against human DU145 cells after 48 hrs by MTT assay; format: functional, cell-based; conditions: DU-145, 48 h; method in brief: as §1
[5] = test system: HepG2; assay: Anticancer activity against human HepG2 cells after 48 hrs by MTT assay; format: functional, cell-based; conditions: HepG2, 48 h; method in brief: as §1
[6] = test system: DU-145; assay: Cell cycle arrest in human DU145 cells assessed as G2/M phase at 0.5 uM after 48 hrs by propidium iodide based flow cytometry (reference value: 6.75 %); format: functional
[7] = test system: DU-145; assay: Induction of apoptosis in human DU145 cells assessed as late apoptotic cells at 1 uM after 48 hrs by annexin V FITC/PI dual staining assay (reference value: 2.47 %); format: functional
[8] = test system: DU-145; assay: Cell cycle arrest in human DU145 cells assessed as G2/M phase at 1 uM after 48 hrs by propidium iodide based flow cytometry (reference value: 6.75 %); format: functional
[9] = test system: DU-145; assay: Induction of apoptosis in human DU145 cells assessed as necrotic cells at 0.5 uM after 48 hrs by annexin V FITC/PI dual staining assay (reference value: 0.31 %); format: functional
[10] = test system: DU-145; assay: Cell cycle arrest in human DU145 cells assessed as subG1 phase at 0.5 uM after 48 hrs by propidium iodide based flow cytometry (reference value: 9.36 %); format: functional
[11] = test system: DU-145; assay: Induction of apoptosis in human DU145 cells assessed as early apoptotic cells at 1 uM after 48 hrs by annexin V FITC/PI dual staining assay (reference value: 0.77 %); format: functional
[12] = test system: DU-145; assay: Cell cycle arrest in human DU145 cells assessed as subG1 phase at 1 uM after 48 hrs by propidium iodide based flow cytometry (reference value: 9.36 %); format: functional
[13] = test system: DU-145; assay: Induction of apoptosis in human DU145 cells assessed as necrotic cells at 1 uM after 48 hrs by annexin V FITC/PI dual staining assay (reference value: 0.31 %); format: functional
[14] = test system: DU-145; assay: Disruption of microtubule network in human DU145 cells at 50 uM after 48 hrs by immunohistochemistry analysis; format: cell-based
[15] = test system: DU-145; assay: Cell cycle arrest in human DU145 cells assessed as G0/G1 phase at 0.5 uM after 48 hrs by propidium iodide based flow cytometry (reference value: 79.15 %); format: functional
[16] = test system: DU-145; assay: Induction of apoptosis in human DU145 cells assessed as late apoptotic cells at 0.5 uM after 48 hrs by annexin V FITC/PI dual staining assay (reference value: 2.47 %); format: functional
[17] = test system: DU-145; assay: Cell cycle arrest in human DU145 cells assessed as S phase at 0.5 uM after 48 hrs by propidium iodide based flow cytometry (reference value: 1.65 %); format: functional
[18] = test system: DU-145; assay: Induction of apoptosis in human DU145 cells assessed as up regulation of Bax at 0.5 uM after 48 hrs by Western blot analysis relative to control; format: functional, cell-based
[19] = test system: DU-145; assay: Induction of apoptosis in human DU145 cells assessed as down regulation of Bcl2 at 0.5 uM after 48 hrs by Western blot analysis relative to control; format: functional, cell-based
[20] = target: Tubulin; assay: Inhibition of tubulin (unknown origin) polymerization by fluorescence assay; format: protein-complex assay, Homo sapiens
[21] = test system: DU-145; assay: Induction of apoptosis in human DU145 cells assessed as viable cells at 0.5 uM after 48 hrs by annexin V FITC/PI dual staining assay (reference value: 96.45 %); format: functional; conditions: DU-145, 48 h, read-out: Activity
[22] = test system: DU-145; assay: Induction of apoptosis in human DU145 cells assessed as early apoptotic cells at 0.5 uM after 48 hrs by annexin V FITC/PI dual staining assay (reference value: 0.77 %); format: functional
[23] = test system: DU-145; assay: Induction of apoptosis in human DU145 cells assessed as DNA fragmentation at 0.5 uM after 48 hrs by agarose gel electrophoresis; format: functional, cell-based
Method in brief: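 DU-145 cells (1 × 10⁶) seeded, then treated 24 h later for 48 h. Lysate cleared, then digested with SDS/RNase A (2 h, 56 °C) and proteinase K (2 h, 37 °C). DNA precipitated with ammonium acetate and ice-cold ethanol, dissolved in TE. Laddering resolved on 2% agarose.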

[24] = test system: DU-145; assay: Induction of apoptosis in human DU145 cells assessed as activation of caspase 3 at 0.5 to 1 uM after 48 hrs by fluorometric assay relative to control; format: functional
Method in brief: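 DU-145 cells treated for 48 h. Fluorometric caspase-3 kit used: […] substrate added to cell lysate, 1 h at 37 °C. Fluorescence read at excitation 400 nm, emission 505 nm.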

[25] = test system: DU-145; assay: Cell cycle arrest in human DU145 cells assessed as S phase at 1 uM after 48 hrs by propidium iodide based flow cytometry (reference value: 1.65 %); format: functional
[26] = test system: DU-145; assay: Cell cycle arrest in human DU145 cells assessed as G0/G1 phase at 1 uM after 48 hrs by propidium iodide based flow cytometry (reference value: 79.15 %); format: functional
[27] = test system: DU-145; assay: Induction of apoptosis in human DU145 cells assessed as viable cells at 1 uM after 48 hrs by annexin V FITC/PI dual staining assay (reference value: 96.45 %); format: functional; conditions: DU-145, 48 h, read-out: Activity

**Q.** Which results are given for Cc1ccc(S(=O)(=O)N[C@@H](Cc2ccccc2)C(=O)N2Cc3ccccc3[C@@H](OCc3ccccc3)[C@@H]2CO)cc1?
**A.** IC50 [1]: 8.71 µM; IC50 [2]: 12.3 µM; IC50 [3]: 6.91 µM; IC50 [4]: 1.26 µM; IC50 [5]: 2.24 µM

**Q.** With Cc1ccc(S(=O)(=O)N2C[C@H]3[C@H](OCc4ccccc4)c4ccccc4CN3C(=O)[C@@H]2Cc2ccccc2)cc1 as the compound, how does the IC50 [1] read?
**A.** 17.6 µM

**Q.** And the IC50 [2]?
**A.** 20.3 µM

**Q.** What about the IC50 [3] of the same compound?
**A.** 13.7 µM

**Q.** And the IC50 [4]?
**A.** 7.41 µM

**Q.** What about the IC50 [5] of the same compound?
**A.** 10.8 µM

**Q.** Cc1ccc(S(=O)(=O)Nc2ccccc2C(=O)N2Cc3ccccc3[C@@H](OCc3ccccc3)[C@@H]2CO)cc1 was tested. Which IC50 [1] did it give?
**A.** 79.4 µM

**Q.** And the IC50 [2]?
**A.** 56.3 µM

**Q.** And the IC50 [3]?
**A.** 37.1 µM

**Q.** And the IC50 [4]?
**A.** 39.8 µM

**Q.** What about the IC50 [5] of the same compound?
**A.** 57.5 µM

**Q.** Which Activity [6] does the source give for Cc1ccc(S(=O)(=O)N2CC(=O)N3Cc4ccccc4[C@@H](OCc4ccccc4)[C@@H]3C2)cc1 here?
**A.** 17.68%

**Q.** And the IC50 [1]?
**A.** 2.51 µM

**Q.** What about the Activity [7] of the same compound?
**A.** 25.79%

**Q.** What about the IC50 [2] of the same compound?
**A.** 3.16 µM

**Q.** What about the Activity [8] of the same compound?
**A.** 44.17%

**Q.** And the Activity [9]?
**A.** 0.63%

**Q.** What about the Activity [10] of the same compound?
**A.** 8.22%

**Q.** And the IC50 [3]?
**A.** 1.26 µM

**Q.** What about the Activity [11] of the same compound?
**A.** 4.15%

**Q.** And the Activity [12]?
**A.** 5.02%

**Q.** And the Activity [13]?
**A.** 4.48%

**Q.** And the Activity [14]?
**A.** Active

**Q.** And the Activity [15]?
**A.** 67.34%

**Q.** What about the Activity [16] of the same compound?
**A.** 6.47%

**Q.** And the IC50 [4]?
**A.** 0.72 µM

**Q.** What about the Activity [17] of the same compound?
**A.** 2.64%

**Q.** And the Activity [18]?
**A.** Active

**Q.** And the Activity [19]?
**A.** Active

**Q.** And the IC50 [20]?
**A.** 1.68 µM

**Q.** What about the viability at 0.5 µM [21] of the same compound?
**A.** 90.1%

**Q.** And the Activity [22]?
**A.** 2.79%

**Q.** And the Activity [23]?
**A.** Active

**Q.** What about the “fold change (FC)” value [24] of the same compound?
**A.** 3

**Q.** And the Activity [25]?
**A.** 0.9%

**Q.** What about the Activity [26] of the same compound?
**A.** 46.74%

**Q.** What about the IC50 [5] of the same compound?
**A.** 0.87 µM

**Q.** What about the viability at 1 µM [27] of the same compound?
**A.** 65.6%

**Q.** What does the source list for COc1cc(/C=C/C(=O)N2Cc3ccccc3[C@@H](OCc3ccccc3)[C@@H]2CO)ccc1O?
**A.** IC50 [1]: 37.3 µM; IC50 [2]: 67.6 µM; IC50 [3]: 63 µM; IC50 [4]: 41.3 µM; IC50 [5]: 79.4 µM

**Q.** Cc1ccc(S(=O)(=O)N[C@@H](C)C(=O)N2Cc3ccccc3[C@@H](OCc3ccccc3)[C@@H]2CO)cc1 was tested. Which IC50 [1] did it give?
**A.** 14.8 µM

**Q.** And the IC50 [2]?
**A.** 21 µM

**Q.** And the IC50 [3]?
**A.** 7.37 µM

**Q.** What about the IC50 [4] of the same compound?
**A.** 4.67 µM

**Q.** And the IC50 [5]?
**A.** 5.37 µM

**Q.** What does the source list for O=C(/C=C/c1cccc(O)c1)N1Cc2ccccc2[C@@H](OCc2ccccc2)[C@@H]1CO?
**A.** IC50 [1]: 19.2 µM; IC50 [2]: 15.8 µM; IC50 [3]: 4.36 µM; IC50 [4]: 2.08 µM; IC50 [5]: 2.82 µM

**Q.** How did the IC50 [1] turn out when COc1ccc(C(=O)N2Cc3ccccc3[C@@H](OCc3ccccc3)[C@@H]2CO)c(O)c1 was run?
**A.** 21.8 µM

**Q.** What about the IC50 [2] of the same compound?
**A.** 12.5 µM

**Q.** What about the IC50 [3] of the same compound?
**A.** 6.46 µM

**Q.** What about the IC50 [4] of the same compound?
**A.** 9.77 µM

**Q.** What about the IC50 [5] of the same compound?
**A.** 11.4 µM

**Q.** Which results are given for O=C(/C=C/c1ccc(F)cc1)N1Cc2ccccc2[C@@H](OCc2ccccc2)[C@@H]1CO?
**A.** IC50 [1]: 57.3 µM; IC50 [2]: 58.3 µM; IC50 [3]: 32.3 µM; IC50 [4]: 29.3 µM; IC50 [5]: 24.6 µM

**Q.** Which results are given for COc1cc([C@@H]2c3cc4c(cc3[C@@H](O[C@@H]3O[C@@H]5CO[C@@H](C)O[C@H]5[C@H](O)[C@H]3O)[C@H]3COC(=O)[C@H]23)OCO4)cc(OC)c1O [ETOPOSIDE]?
**A.** IC50 [1]: 2.69 µM; IC50 [2]: 3.23 µM; Activity [8]: 38.75%; IC50 [3]: 3.01 µM; Activity [12]: 7.13%; IC50 [4]: 1.98 µM; Activity [25]: 1.45%; Activity [26]: 48.84%; IC50 [5]: 2.45 µM
